One compound from ChEMBL document CHEMBL3046951, “Volatile constituents from the leaves of Callicarpa japonica Thunb. and their antibacterial activities” (2004) can be followed below.

What all share (format): functional
Test [1] concerns Bacillus cereus. Put plainly: Antimicrobial activity against Bacillus cereus ATCC 11778 assessed as growth inhibition rate at 4.64 mg/l after 72 hr by spectrophotometry. The settings on record: ATCC 11778, 72 h, read-out: GI. The essentials: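 Pure volatile compounds (purity >95%; one at 90%) were tested against B. cereus ATCC 11778. The strain was grown at 30 °C in nutrient broth for 24 h, then subcultured for 18 h. Optical density was read in a Bioscreen C every 24 h for 72 h, with 10% Tween 80 as the control.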

In test [2] the test system is Listeria monocytogenes. Put plainly: Antimicrobial activity against Listeria monocytogenes ATCC 19111 assessed as growth inhibition rate at 4.64 mg/l after 72 hr by spectrophotometry. The note with it: ATCC 19111, 72 h, read-out: GI. The essentials: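 L. monocytogenes was grown at 30 °C in tryptic soy broth, subcultured for 18 h, and exposed to pure volatile compounds (>95% purity). Growth was followed by Bioscreen C optical density every 24 h for 72 h against a 10% Tween 80 control.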

For test [3], the system named is Staphylococcus aureus. Put plainly: Antimicrobial activity against Staphylococcus aureus ATCC 25923 assessed as growth inhibition rate at 4.64 mg/l after 72 hr by spectrophotometry. The settings on record: ATCC 25923, 72 h, read-out: GI.
Test [4] concerns Escherichia coli. Put plainly: Antimicrobial activity against Escherichia coli O157:H7 ATCC 43894 assessed as growth inhibition rate at 4.64 mg/l after 72 hr by spectrophotometry. The settings on record: O157:H7 ATCC 43894, 72 h, read-out: GI.
For test [5], the system named is Salmonella typhimurium. Put plainly: Antimicrobial activity against Salmonella enterica subsp. enterica serovar Typhimurium ATCC 14028 assessed as growth inhibition rate at 4.64 mg/l after 72 hr by spectrophotometry. The settings on record: ATCC 14028, 72 h, read-out: GI. The essentials: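 Salmonella Typhimurium ATCC 14028 grown in nutrient broth at 30 °C, precultured 24 h, then subcultured 1:100 for 18 h before testing. Single volatile compounds (>95% pure) were added. OD was read every 24 h over 72 h in a Bioscreen C, with 10% Tween 80 as the comparison control.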

The subject of test [6] is Vibrio parahaemolyticus. Kind of test: Antimicrobial activity against Vibrio parahaemolyticus ATCC 33844 assessed as growth inhibition rate at 4.64 mg/l after 72 hr by spectrophotometry. The note with it: ATCC 33844, 72 h, read-out: GI.

As for `C[C@@H]1CC[C@@H]2[C@@H]1[C@H]1[C@@H](CC[C@@]2(C)O)C1(C)C` [GLOBULOL], the inhibition of growth at 4.64 µg/mL came to 1.9% in test [1]; 6.3% in test [2]; 8.3% in test [3]; 0% in test [4]; 0.8% in test [5]; 0% in test [6].
